From ChEMBL document CHEMBL1141334, “Mirabamides A-D, depsipeptides from the sponge Siliquariaspongia mirabilis that inhibit HIV-1 fusion” (J Nat Prod, 2007)
Calls of active or inactive are those of the source. The calls are words filed in the database; no cut-off is given here. *1 amine or outer side, *2 acyl side, *3 side chain or, on linkers, in order; H or OH if unused. Where a SMILES comes first, the peptide text is derived from it. Bridges are numbered along the chain shown (N, C = ends). [ ]: non-standard residue; d: D form. The star is where a group is joined. dLeu(3R-OH) = CC(C)[C@@H](O[*:3])[C@@H](N[*:1])C(=O)[*:2]; Gln(3S,4R-Me2) = C[C@H]([C@H](N)C(=O)O)[C@@H](C)C(N)=O; dTyr(βR-OMe) = CO[C@H](c1ccc(O)cc1)[C@@H](N)C(=O)O; Pip(4S-Cl) = O=C(O)[C@@H]1C[C@@H](Cl)CCN1; X1 = CCC(C)/C=C(C)/C=C\C(O)C(C)(O)C(=O)*; Abu(3R-NH2) = C[C@@H](N)[C@H](N)C(=O)O; NMeT = CN[C@H](C(=O)O)[C@@H](C)O

What was measured:
[1] = tested on: Human immunodeficiency virus 1; test: Inhibition of HIV HXB2 in TZM-bl cells after 48 hrs by neutralization assay; type: functional, organism-based; conditions: Human immunodeficiency virus 1, HXB2, TZM-bl
How it was run: (§1)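 Env-pseudotyped viral particles (HXB2, CXCR4-using; SF162, CCR5-using) added with varying inhibitor concentrations (in H2O or 20% EtOH in H2O) to TZM-bl cells (CD4, CXCR4, CCR5) after overnight plating at 37 °C. Luciferase luminescence (RLU) read after 48 h at 37 °C. Duplicate or triplicate, on at least two different days.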

[2] = tested on: Human immunodeficiency virus 1; test: Inhibition of HIV SF162 in TZM-bl cells after 48 hrs by neutralization assay; type: functional, organism-based; conditions: Human immunodeficiency virus 1, SF162, TZM-bl; how it was run: as §1
[3] = tested on: Human immunodeficiency virus 1; test: Inhibition of HIV LAV in BSC1 cells after 2.5 hrs by cell fusion assay; type: functional, organism-based; conditions: Human immunodeficiency virus 1, LAV, BSC-1, 2.5 h
[4] = Cytotoxicity against african green monkey BSC1 cells after 3 hrs by MTT assay; type: cell-based; conditions: chlorocebus aethiops, bsc-1, 3 h
How it was run: (§2)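 MTT kit assay. Cells seeded at 2 × 10^4/well, adhered 18 h, then exposed for 3 h (fusion-assay conditions) or 24 h (neutralization-assay conditions). Medium then replaced or diluted 3-fold with fresh growth medium, followed by 72 h further culture. Viability read at A570 after MTT.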

Candida albicans = test: Antifungal activity against Candida albicans ATCC 90027 at 5 ug per disk after 18 hrs by disk diffusion method; type: functional; conditions: ATCC 90027, 18 h, read-out: IZ
How it was run: (§3)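 Modified disk diffusion. Bacteria: 500 µL of 24 h culture in 100 mL Antibiotic Medium 2 with 1% agar at 55 °C; C. albicans in Sabouraud dextrose agar at 55 °C. 10 mL seeded agar poured per dish, cooled 1 h. Compounds applied at 1–25 µg; zones of inhibition measured after 18 h at 37 °C.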

Escherichia coli = test: Antimicrobial activity against Escherichia coli ATCC 8739 at 25 ug per disk after 18 hrs by disk diffusion method; type: functional, organism-based; how it was run: as §3
Pseudomonas aeruginosa = test: Antimicrobial activity against Pseudomonas aeruginosa ATCC 15442 at 25 ug per disk after 18 hrs by disk diffusion method; type: functional, organism-based; how it was run: as §3
Staphylococcus aureus = test: Antimicrobial activity against Staphylococcus aureus ATCC 25923 at 25 ug per disk after 18 hrs by disk diffusion method; type: functional, organism-based; how it was run: as §3
Bacillus subtilis [5] = test: Antimicrobial activity against Bacillus subtilis ATCC 49343 at 5 ug per disk after 18 hrs by disk diffusion method; type: functional, organism-based; how it was run: as §3
HCT-116 = test: Cytotoxicity against human HCT116 cells by MTT assay; type: functional, cell-based; how it was run: as §2
[6] = Cytotoxicity against human TZM-bl cells after 24 hrs by MTT assay; type: functional, cell-based; how it was run: as §2
Bacillus subtilis [7] = test: Antimicrobial activity against Bacillus subtilis ATCC 49343 at 1 ug per disk after 18 hrs by disk diffusion method; type: functional; conditions: ATCC 49343, 18 h, read-out: IZ
How it was run: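 Modified disk diffusion: 24 h bacterial culture seeded (500 µL per 100 mL) into Antibiotic Medium 2 with 1% agar at 55 °C, 10 mL poured into square dishes, cooled 1 h. Compound applied to disks (1–25 µg range tested); chloramphenicol 10 µg disk as control. Incubated 37 °C, 18 h; inhibition zone diameters measured.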

SMILES | IC50 [1] [nM] | IC50 [2] [nM] | IC50 [3] [nM] | Activity [4] | zone of inhibition at 5 µg/disc (Candida albicans) [mm] | Activity (Escherichia coli) | Activity (Pseudomonas aeruginosa) | Activity (Staphylococcus aureus) | Activity (Bacillus subtilis [5]) | IC50 (HCT-116) [nM] | IC50 [6] [nM] | zone of inhibition at 1 µg/disc (Bacillus subtilis [7]) [mm]
C/C=C(\NC(=O)[C@@H](NC(=O)CNC(=O)C(C)(O)C(O)/C=C\C(C)=C\C(C)CC)[C@@H](C)O)C(=O)N[C@H](C(=O)N[C@H]1C(=O)N[C@H](COC)C(=O)NCC(=O)N[C@@H](C)C(=O)N(C)[C@@H]([C@@H](C)O)C(=O)N[C@H]([C@H](OC)c2ccc(O[C@@H]3O[C@@H](C)[C@H](O)[C@@H](O)[C@H]3O)cc2)C(=O)N2CC[C@H](Cl)C[C@H]2C(=O)O[C@@H]1C(C)C)[C@@H](C)[C@@H](C)C(N)=O (stereo not given in full) [MIRABAMIDE B] | > 50000 | > 50000 | > 10000 | Non-toxic | 9 | inactive | inactive | inactive | Active |  |  | 
CCC(C)/C=C(C)/C=C\C(O)C(C)(O)C(=O)NCC(=O)N[C@H](C(=O)N[C@H](C(=O)N[C@H](C(=O)N[C@H]1C(=O)N[C@H](COC)C(=O)NCC(=O)N[C@@H](C)C(=O)N(C)[C@@H]([C@@H](C)O)C(=O)N[C@H]([C@H](OC)c2ccc(O)cc2)C(=O)N2CCCC[C@H]2C(=O)O[C@@H]1C(C)C)[C@@H](C)[C@@H](C)C(N)=O)[C@@H](C)N)[C@@H](C)O (stereo not given in full) [PAPUAMIDE A] |  |  | 73 | Non-toxic |  | inactive | inactive | inactive |  | 3500 |  | 
CCC(C)/C=C(C)/C=C\C(O)C(C)(O)C(=O)NCC(=O)N[C@H](C(=O)N[C@H](C(=O)N[C@H](C(=O)N[C@H]1C(=O)N[C@H](COC)C(=O)NCC(=O)N[C@@H](C)C(=O)N(C)[C@@H]([C@@H](C)O)C(=O)N[C@H]([C@H](OC)c2ccc(O)cc2)C(=O)N2CC[C@H](Cl)C[C@H]2C(=O)O[C@@H]1C(C)C)[C@@H](C)[C@@H](C)C(N)=O)[C@@H](C)N)[C@@H](C)O (stereo partly drawn) [MIRABAMIDE C] (X1-GT[Abu(3R-NH2)][Gln(3S,4R-Me2)][dLeu(3R-OH)][dS](Me)GA[NMeT][dTyr(βR-OMe)][Pip(4S-Cl)]; ester 5-C) | 144 | 1010 | 1300 | Non-toxic | 9 | inactive | inactive | inactive |  |  | 2200 | 9
CCC(C)/C=C(C)/C=C\C(O)C(C)(O)C(=O)NCC(=O)N[C@H](C(=O)N[C@H](C(=O)N[C@H](C(=O)N[C@H]1C(=O)N[C@H](COC)C(=O)NCC(=O)N[C@@H](C)C(=O)N(C)[C@@H]([C@@H](C)O)C(=O)N[C@H]([C@H](OC)c2ccc(O[C@@H]3O[C@@H](C)[C@H](O)[C@@H](O)[C@H]3O)cc2)C(=O)N2CC[C@H](Cl)C[C@H]2C(=O)O[C@@H]1C(C)C)[C@@H](C)[C@@H](C)C(N)=O)[C@@H](C)N)[C@@H](C)O (stereo not given in full) [MIRABAMIDE A] | 140 | 400 | 41 | Non-toxic | 9 | inactive | inactive | inactive | Active | 2220 | 1800 | 
CCC(C)/C=C(C)/C=C\C(O)C(C)(O)C(=O)NCC(=O)N[C@H](C(=O)N[C@H](C(=O)N[C@H](C(=O)N[C@H]1C(=O)N[C@H](COC)C(=O)NCC(=O)N[C@@H](C)C(=O)N(C)[C@@H]([C@@H](C)O)C(=O)N[C@H]([C@H](OC)c2ccc(O[C@@H]3O[C@@H](C)[C@H](O)[C@@H](O)[C@H]3O)cc2)C(=O)N2CCCC[C@H]2C(=O)O[C@@H]1C(C)C)[C@@H](C)[C@@H](C)C(N)=O)[C@@H](C)N)[C@@H](C)O (stereo not given in full) [MIRABAMIDE D] | 189 | 1310 | 3900 | Non-toxic |  | inactive | inactive | inactive |  |  | 3900 | 9
